Measured values taken from the EternaBench riboswitch data.

Tests used:
[1] = test system: MS2 coat protein; test: apparent Kd, MS2 coat protein; higher = weaker binding; RNA-MaP array; tryptophan 2.4 mM where present
Procedure, shortened: (§1)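 Two titrations, one without ligand and one with constant ligand, were run with SNAP-549-labelled MS2 coat protein from 0.7 or 1.5 nM, doubling to 3 µM. The targets were designs transcribed by stalled E. coli RNA polymerase on Illumina sequencing-chip clusters, in 100 mM Tris-HCl pH 7.5, 80 mM KCl, 4 mM MgCl2, BSA, DTT, yeast tRNA and Tween-20. The apparent Kd is the median of filtered per-cluster binding-curve fits, with green signal normalised to red-channel RNA signal and control-cluster median Fmax.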

[2] = test system: MS2 coat protein; test: apparent Kd, MS2 coat protein; higher = weaker binding; RNA-MaP array; theophylline 2 mM where present
Procedure, shortened: as §1

[3] = designed as: ON switch for tryptophan, no ligand
[4] = ligand present: tryptophan, designed as: ON switch for tryptophan
[5] = designed as: OFF switch for tryptophan, no ligand
[6] = ligand present: tryptophan, designed as: OFF switch for tryptophan
[7] = designed as: ON switch for theophylline, no ligand
[8] = ligand present: theophylline, designed as: ON switch for theophylline
[9] = designed as: OFF switch for theophylline, no ligand
[10] = ligand present: theophylline, designed as: OFF switch for theophylline

Row | Sequence | apparent Kd [1, 3] [nM] | apparent Kd [1, 4] [nM] | apparent Kd [2, 7] [nM] | apparent Kd [2, 8] [nM] | other results
1 | CGAGUAAGAACAAUCGAAUAACGGUUUUCGCGAGGACCGGUACGGCCGCCACUCGUGUGAUAUAACACAUGAGGAUCACCCAUGU | 26.3 | 24.4 |  |  | 
2 | CGAUAUGGGACGGCCGCCACUAUUAUGUAACAAAAUAAACAUGAGGAUCACCCAUGUACAUGGGAUAGGACCGGGUCCUAUAACG | 32.4 | 19.9 |  |  | 
3 | CUAGAUGGAAACGUCUGGACGCACAAGCGACGAGGACCGGUACGGCCGCCACUCGAAGAGUGGUGGACAUGAGGAUCACCCAUGU | 53.8 | 39.2 |  |  | 
4 | CUCAUCCACGCGGCCGCCACUAUAUUGUGGUGUGAAUGUGUCGUAAUACAUGAGGAUCACCCAUGUAGGACCGGGCGUGGAUGAG |  |  |  |  | apparent Kd [1, 5]: 20.1 nM; apparent Kd [1, 6]: 32.9 nM
5 | CUGCUACAUACGGCCGCCACUUUAAACAUGAGGAUCACCCAUGUACGGAAGGGUGGUAAAUGUUAAAGGACCGGGUAUGUAGCAA |  |  |  |  | apparent Kd [1, 5]: 176 nM; apparent Kd [1, 6]: 45.1 nM
6 | GACCCAUGAGUUGCAAAAGCUCAUGGGUCGCGAGGACCGGUACGGCCGCCACUCGGCUGUACAUGAGGAUCACCCAUGUCAGGGU | 371 | 529 |  |  | 
7 | GAUAUGGAAACAUGUCAGAUCCUUACCGGUCGAGGACCGGUACGGCCGCCACUCGCAAAUAUUGUACAUGAGGAUCACCCAUGUA |  |  |  |  | apparent Kd [1, 5]: 13.1 nM; apparent Kd [1, 6]: 13.6 nM
8 | GCAUCCUAGUCGGCCGCCACUGGUACGAACACCUUCACCCGUGUGCACAUGAGGAUCACCCAUGUCAGGACCGGGACUAGGAUGC | 9.36 | 9.66 |  |  | 
9 | GCUAGGUCAUCGGCCGCCACUAACGACGGUUCCAACAUGAGGAUCACCCAUGUGCCACAUGCGCAUAGGACCGGGAUGACCUAGC | 33 | 21 |  |  | 
10 | GGAUUACGAAAGUAGUCCAUCAAGUUCGAGCGAGGACCGGUACGGCCGCCACUCGAACAUGAGGAUCACCCAUGUAGCGAAAGCU | 284 | 255 |  |  | 
11 | GGAUUCAACUCGGCCGCCACUGGUGAUCCUAAUGUACAUGAGGAUCACCCAUGUACAUGAGAAUACAGGACCGGGAGAUAAGCAA | 19.4 | 13.9 |  |  | 
12 | GGGUGGUAGGCGGCCGCCACUGAUUUUCAUAUAUAUAUAACAUGAGGAUCACCCAUGUAGAUAUGCAGGACCGGGCCUGUUGUUU | 36.5 | 30.4 |  |  | 
13 | UACAGUACAACAGAUACCAGACAGUACUCUAGAUUGCAACAUGAGGAUCACCCAUGUAUAGUCCCUUGGCAGCUGUAAUGGGUGA |  |  | 180 | 441 | 
14 | UCCUUAGAUACUGAUACCAGACUACAGUAAACAUGAGGAUCACCCAUGUUUGAUCACUAAGUCCCUUGGCAGCAGGUACAUGGGA |  |  | 11.3 | 9.08 | 
15 | UCGACAGUGAACGAUACCAGCGUCACGUGGCCGGUGGUCACAUGAGGAUCACCCAUGUAACGCCCUUGGCAGCGUGCACGUAUCC |  |  |  |  | apparent Kd [2, 9]: 26.1 nM; apparent Kd [2, 10]: 184 nM
16 | UCGCUCGCCGGAAGGCGAGCGAGUUGCGAUACCAGCCCGGAAACGGGCCCUUGGCAGCGCACAUGAGGAUCACCCAUGUCAUGUU |  |  |  |  | apparent Kd [2, 9]: 19.4 nM; apparent Kd [2, 10]: 26.2 nM
17 | UCGUGAGUUUCGGAUACCAGUGUUGUCGAUACAUGAGGAUCACCCAUGUUAGAGGAUGUACACCCUUGGCAGCCGGCUGUGGCGG |  |  | 18.6 | 11.3 | 
18 | UCGUGUAUAACGGAUACCAGUGAGAAGGAUACAUGAGGAUCACCCAUGUGAGUUGAUGUACACCCUUGGCAGCUGUAUAUAUCUA |  |  | 75.5 | 49.6 | 
19 | UGACAUUGCUCAGAUACCAGACAUGAGGAUCACCCAUGUACCAAGGUAAAGAAAUAACGUGUCCCUUGGCAGCUGAGCAAUGUCU |  |  |  |  | apparent Kd [2, 9]: 10.1 nM; apparent Kd [2, 10]: 98.8 nM
20 | UGACAUUGCUCAGAUACCAGACAUGAGGAUCACCCAUGUGCCAACGUACAAAUAAUAAAUGUCCCUUGGCAGCUGAGCAAUGUCU |  |  |  |  | apparent Kd [2, 9]: 11.4 nM; apparent Kd [2, 10]: 35 nM
21 | UGUAACAUGAGGAUCACCCAUGUAAGUGAUACCAGAUAAGUAGUAGUCCCUUGGCAGCAUAUUGGGCAAGUGUAUAGUCUAUACG |  |  | 49.8 | 53.5 | 
22 | UGUAUGUGAUCUGAUACCAGUCCCUUGGCAGCAACAUGAGGAUCACCCAUGUAGAUACCAGACCCUUGGCAGCAGAUCGCAUACU |  |  | 9.06 | 8.27 | 
23 | UGUAUGUGAUUUGAUACCAGAUCAGCUGGUUAUACAUGAGGAUCACCCAUGUUACUUUGGGUCCCUUGGCAGCAAAUCGCAUACU |  |  | 487 | 28.4 | 
24 | UUAAAUGUGACGGAUACCAGCGUGUUGUAGAACAUGAGGAUCACCCAUGUAGUGAUCAUGCGCCCUUGGCAGCUGGUAUGUUUGA |  |  | 379 | 607 | 
25 | UUAUUUAUAAUGGAUACCAGUCGUAUGGCCCGGCAUCCUGACAUGAGGAUCACCCAUGUCGACCCUUGGCAGCUGUUAUGGGUUU |  |  |  |  | apparent Kd [2, 9]: 13.5 nM; apparent Kd [2, 10]: 20 nM
26 | UUUUAACAUGAGGAUCACCCAUGUAAUGAUACCAGAGACGAAAGUCUCCCUUGGCAGCAUAAUCAUUACAUGAGAUGGAAACAUC |  |  | 30.6 | 116 | 
